A selection: hits, their analogues and other compounds. The true share with any hit is near 3.6%.
PAFAH1B3 FP inh: PAFAH1B3 enzyme inhibitors, primary screen, biochemical, fluorescence polarization, human; Platelet-activating factor acetylhydrolase IB subunit alpha1 (Homo sapiens), Q15102; recombinant PAFAH1B3, FP-rhodamine probe; 340,000 tested, 0.28% active; inhibition, % at 3.39 µM; AID 492972, 2010;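 active means inhibition above the screen-wide average of all tested compounds plus 3 SD, cut at about 25% in these data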;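 further: 0% = enzyme with DMSO only and 100% = wells lacking PAFAH1B3 protein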
pPAFAH inh: pPAFAH enzyme inhibitors, primary screen, biochemical, fluorescence polarization, human | recombinant pPAFAH, FP-rhodamine probe fluorescence polarization | inhibition, % at 3.39 µM | 330,000 tested, 1.5% active;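 active means inhibition above the mean inhibition across the screen plus 3 SD, cut at about 25% in these data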;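 further: inhibitors block binding of the rhodamine activity-based probe so polarization drops; 0% = enzyme with DMSO and 100% = wells lacking pPAFAH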
Target sequence (Q13093 whole entry, looked up): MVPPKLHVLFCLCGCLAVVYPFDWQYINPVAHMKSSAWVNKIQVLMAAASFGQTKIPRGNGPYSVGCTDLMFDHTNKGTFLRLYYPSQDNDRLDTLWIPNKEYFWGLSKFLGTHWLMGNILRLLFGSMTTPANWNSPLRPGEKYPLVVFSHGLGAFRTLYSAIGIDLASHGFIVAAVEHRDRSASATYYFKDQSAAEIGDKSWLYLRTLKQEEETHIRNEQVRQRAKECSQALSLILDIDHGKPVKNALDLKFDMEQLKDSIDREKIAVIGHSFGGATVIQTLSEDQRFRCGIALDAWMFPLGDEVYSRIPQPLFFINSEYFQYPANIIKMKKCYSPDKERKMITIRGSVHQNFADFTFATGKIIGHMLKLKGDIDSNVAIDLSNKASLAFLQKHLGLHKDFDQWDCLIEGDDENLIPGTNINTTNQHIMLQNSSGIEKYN
IMP-1 inhibitor: IMP-1 metallo-beta-lactamase inhibitors, primary screen, biochemical, epi-absorbance readout, Pseudomonas aeruginosa enzyme. purified IMP-1, nitrocefin hydrolysis, epi-absorbance fluorescence. 290,000 tested, 0.45% active. metallo-beta-lactamase IMP-1 (Pseudomonas aeruginosa). inhibition, % at 5.6 µM;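 active means inhibition above the mean plus 3 SD of all compounds in the same screening run, cut at about 4.5% in these data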;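 further: 0% = IMP-1 with DMSO and 100% = DMSO wells lacking enzyme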
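Assay system: purified IMP-1; Quantity: IMP-1 0.2 nM before substrate addition; Medium: HEPES buffer pH 7.1 with ZnSO4 and Brij 35; Incubation: 15 min enzyme–compound preincubation, then 25 min nitrocefin reaction, 25 °C; Signal: fluorescence quenching readout, ex 480/em 530 nm; Controls: DMSO with and without IMP-1; Repeats: singlicate testing.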
PAFAH2 FP inh: PAFAH2 enzyme inhibitors, primary screen, biochemical, fluorescence polarization, human; recombinant PAFAH2, FP-rhodamine activity probe; Platelet-activating factor acetylhydrolase 2, cytoplasmic (Homo sapiens), Q99487; inhibition, % at 3.39 µM; 340,000 tested, 0.99% active;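 active means inhibition above the mean over all tested compounds plus 3 SD, cut at about 30% in these data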;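 further: inhibitors block probe labeling of enzyme so polarization drops; 0% = enzyme with DMSO and 100% = wells lacking PAFAH2 protein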
PAFAH1B2 inh: PAFAH1B2 enzyme inhibitors, primary screen, biochemical, fluorescence polarization, human. Platelet-activating factor acetylhydrolase IB subunit alpha2 (Homo sapiens), P68402. recombinant PAFAH1B2, FP-rhodamine activity probe. 340,000 tested, 1.2% active. inhibition, % at 3.39 µM;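 active means inhibition above the mean of all tested compounds plus 3 SD, cut at about 24% in these data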;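 further: 0% = enzyme with DMSO and 100% = wells lacking PAFAH1B2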
VIM-2 inhibitor: VIM-2 metallo-beta-lactamase inhibitors, primary screen, biochemical, epi-absorbance readout, Pseudomonas aeruginosa enzyme; purified VIM-2, nitrocefin hydrolysis, epi-absorbance fluorescence; 290,000 tested, 0.89% active; inhibition, % at 5.6 µM;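 active means inhibition above the mean of all tested compounds plus 3 SD, cutoff set per screening run, cut at about 7.5% in these data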;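 further: red hydrolysis product quenches plate fluorescence so inhibitors raise well fluorescence; 0% = enzyme with DMSO and 100% = DMSO without enzyme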
PAFAH2 confirm: PAFAH2 enzyme inhibitors, confirmation, biochemical, fluorescence polarization, human. shares compounds with PAFAH2 FP inh. recombinant PAFAH2, FP-rhodamine activity probe. inhibition, % at 3.39 µM. 2,300 tested, 65% active. AID 493030, 2011;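 active means mean inhibition over three repeats above a set limit taken from the earlier primary screen, cut at about 30% in these data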;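 further: inhibitor blocks binding of rhodamine activity probe so polarization falls; 0% = enzyme with DMSO and 100% = wells lacking PAFAH2 protein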
* marks the source's active call; other numbers are inactive results; / = not tested or not shown.

SMILES	PAFAH1B3 FP inh	pPAFAH inh	IMP-1 inhibitor	PAFAH2 FP inh	PAFAH1B2 inh	VIM-2 inhibitor	PAFAH2 confirm
CC(=O)c1cccc(NC(=O)COC(=O)c2ccccc2C)c1	-4	5	-2	63*	5	-1	62*
CC1CCCC(NC(=O)COC(=O)/C=C/c2ccc3c(c2)OCO3)C1C (configuration not stated)	1	4	0	82*	4	-2	75*
CN(C(=O)c1cccc(NC(=O)Cc2ccc(NC(=O)C3CCCN(C(=O)C4CCCC4)C3)cc2)c1)C1CC1 (configuration not stated)	4	/	/	-15	2	/	/
O=C(COC(=O)c1ccc(Cl)cc1)NCC1CCCCC1	9	11	/	59*	8	/	60*
COc1cc(C(=O)OCC(=O)Nc2cc(C)on2)c([N+](=O)[O-])cc1OC	4	1	-2	37*	0	-2	24
CCOC(=O)C(=CNc1ccccc1Cl)C(=O)OCC	11	/	0	-2	3	0	/
Cc1cc(C)cc(NC(=O)C2C3C=CC(O3)C2C(=O)O)c1 (configuration not stated)	3	0	-3	7	0	-1	/
COc1cc2c(cc1OC)C(c1cccc(OC)c1OC)CC(=O)N2 (configuration not stated)	-5	4	0	-3	11	0	/
CCC(=O)Nc1ccc(S(=O)(=O)Nc2c(C)nc3nc[nH]n3c2=O)cc1	7	4	-3	-2	2	-1	/
Cc1ccc(S(=O)(=O)N(CC(=O)Nc2ccccc2C(=O)O)c2cccc(Cl)c2C)cc1	-10	-5	-1	32*	10	-3	29
CCN1C(=O)[C@H]2[C@@H](c3ccc(-c4ccc(Cl)c(Cl)c4)c(OC)c3)N[C@@](Cc3ccccc3)(C(=O)OC)[C@H]2C1=O	-3	-3	/	3	-6	/	/
COCCN=c1scc(-c2cccs2)n1/N=C(\C)c1ccco1	-3	6	-3	-1	-3	-1	/
COc1cccc(CNC(=O)COC(=O)c2cccc(S(=O)(=O)N3CCN(C(C)=O)CC3)c2)c1	3	16	/	17	3	/	/
O=C(COC(=O)c1ccc2ncsc2c1)NCc1ccc(F)cc1	7	-3	/	51*	3	/	34*
O=C(COC(=O)/C=C/c1ccccc1)NCc1ccccc1Cl	14	0	-3	71*	1	-5	70*
O=c1c2c(nc3nc(Cc4ccccc4)[nH]n13)CCC2	7	7	-2	67*	-3	1	59*
Cc1nnc(N/N=C/c2ccc(O)c([N+](=O)[O-])c2)[nH]c1=O	14	-2	-6	-6	4	-3	/
Cc1ccc(-c2ccc(/C=N/NC(=O)Cc3nnc(N)s3)o2)cc1Cl	6	24	-3	55*	-1	-2	20
O=C(COC(=O)/C=C/c1ccc(S(=O)(=O)N2CCOCC2)cc1)NCc1ccccc1	2	3	-2	49*	0	0	30*
Cc1nn(Cc2ccccc2)c(Cl)c1/C=C/C(=O)OCC(=O)NC(C)C(C)C (configuration not stated)	0	3	-4	67*	7	0	64*
Cc1ccc(C(=O)Nc2cccc(NC(=O)c3cccs3)c2)c(C)c1	7	2	-3	-1	3	-1	/
COc1ccc(C)cc1NC(=O)COC(=O)c1c(C)noc1C	5	-1	-2	46*	-3	-2	-1
CC(C)=CC(=O)O[C@@H]1Cc2cc3ccc(=O)oc3cc2OC1(C)C	0	-2	/	-5	4	/	/
CC(=O)N1CCN(S(=O)(=O)c2cccc(C(=O)OCC(=O)NC(=O)c3cccn3C)c2)CC1	4	11	-3	35*	4	1	32*

Compound activity as filed in PubChem BioAssay.
